# Cl transport mod = KCC2 cotransporter modulators, thallium flux, primary screen, cell-based, HEK293 KCC2, FluoZin-2 fluorescence, MLSMR | Solute carrier family 12 member 5 (Homo sapiens), Q9H2X9 | KCC2 cells, thallium flux FluoZin-2 fluorescence | B-score of Tl+ flux slope (higher = more flux/activation; lower = inhibition) at 10 µM | 190,000 tested, 2.2% active | AID 1456, 2008;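 active means thallium flux slope and its plate-corrected score both differing from the plate sample mean at a set confidence after two filtering rounds, in either direction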;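 further: slope of fluorescence scaled to starting intensity during 10 to 20 s after thallium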
# WT yeast gro inh = growth inhibition of WT strain, primary screen, mitochondrial fusion inhibitor project, WT and mutant strains, chemical genetic; inhibition, % at 10 µM; 190,000 tested, 2.1% active; AID 1362, 2008; mitochondrial fusion phenotypic screen; in the data active means inhibition above about 58%; tested in S. cerevisiae
# Ins promoter up = insulin promoter activators in MIN6 cells, imaging, high-content screening, mouse beta cells | MIN6 insulin promoter-GFP reporter; hits give high values | z-score at 5 µM | 190,000 tested, 0.3% active;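 active means z-score above 3 at 5 µM with at least 500 cells counted in the well; inconclusive means wells under 500 cells, flagged as cytotoxic or low count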
# Rad51 HR inh = human RAD51 strand exchange inhibitors, primary screen, biochemical, fluorescence; DNA repair protein RAD51 homolog 1 (Homo sapiens), Q06609; hRad51 DNA strand exchange, fluorescence dequenching; inhibition, % at 10 µM; 200,000 tested, 0.085% active; AID 1385, 2008;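 active means inhibition above 40% at the single screening dose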;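 further: 0% = DMSO control wells and 100% = blanks with heterologous ssDNA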
#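 Material: hRad51 filaments on single-stranded DNA; Reagent: Donor/quencher-labelled 47-bp dsDNA substrate; Compound: 10 µM final, single point; Schedule: 37 °C 15-min filament assembly, 30-min compound preincubation, 15-min exchange; Technique: FRET fluorescence, excitation 485 nm, emission 520 nm; Benchmarks: control wells and blank wells on each plate.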
# Autophagy mod = autophagy modulators in MEF cells, primary screen, imaging, high-content, MEF GFP-LC3. calls only at 10 µM (by protocol). 190,000 tested, 0.98% active. MEF GFP-LC3 puncta imaging; test concentration mostly 10 µM;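 active means percentage of spot-positive cells more than 3 SD above its plate mean, without a fluorescence outlier flag or 80% toxicity; inconclusive means no clear call, values can overlap the other calls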;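 further: spot-positive cell cutoff set from DMSO-treated cells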
# SKKanGAS inh = S. pyogenes SKKanGAS growth inhibitors in kanamycin, primary screen, streptokinase expression inhibitor project, SKKanGAS strain, BacTiter-Glo luminescence; 6 h; inhibition, % at 7.5 µM; 300,000 tested, 1.3% active;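 active means mean replicate score, as percent of positive control median, at least 50; inconclusive means mean below 50 but one replicate at or above 50; inactive means mean and every replicate below 50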;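 further: strain carries kanamycin resistance gene driven by streptokinase promoter and grows in 40 µg/ml kanamycin; loss of luminescence reflects streptokinase promoter inhibition or plain growth inhibition; 0% = median of DMSO wells and 100% = positive control at its reference dose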
# * marks the source's active call; other numbers are inactive results; i = inactive; ? = inconclusive; nt = not tested or not shown; + = active, no number. Most compounds without a hit are left out; they make up all but 4.2% or so of the library.
SMILES,Cl transport mod,WT yeast gro inh,Ins promoter up,Rad51 HR inh,Autophagy mod,SKKanGAS inh
O=C(Nc1ccc2ccccc2c1)c1ccc(NS(=O)(=O)c2ccc(Br)s2)cc1,0.4,6,nt,0,i,96*
CCOc1cc(C2C3=C(CC(C)(C)CC3=O)N(CCOC)C3=C2C(=O)CC(C)(C)C3)ccc1O,nt,nt,nt,nt,nt,3
Cc1cc(=O)oc2cc(NC(=O)Cc3ccccc3[N+](=O)[O-])ccc12,nt,nt,nt,nt,nt,-1
COc1ccc(-n2c(N3CCN(C)CC3)nc3sc4c(c3c2=O)CCCCC4)cc1,-0.033,1,nt,-6,+,-7
Cc1nc(Nc2cnc(/C=C/c3cc(C(=O)Nc4cccc(C(F)(F)F)c4)ccc3C)cn2)cc(N2CCNCC2)n1,nt,nt,nt,nt,nt,72*
Cc1c2c(nc3ccccc13)CCC(C(C)(C)C)C2 (stereo not drawn),-1.9,68*,0.72,-30,i,32
Cc1cccc(N2CCN(C(=O)C34CC5CC(CC(C5)C3)C4)CC2)c1C,nt,88*,0.63,14,i,83*
CCOc1ccc(N2C(=O)CC(NCc3ccc(F)cc3)C2=O)cc1 (stereo not drawn),0.042,-22,-0.31,-2,+,7
Cc1ccc(NC2CCCN(C(=O)CSc3ccncc3)C2)cc1C (stereo not drawn),nt,nt,nt,nt,nt,-4
CN(C(=O)COC(=O)c1ccc2c(=O)n3c(nc2c1)CCC3)c1ccccc1,0.088,-13,0.8,-2,i,-9
O=C(NC1CC1)c1sc2ccccc2c1Cl,nt,nt,nt,nt,nt,2
COc1ccc(NC(=O)C2CC(c3ccccc3Cl)=NO2)cc1 (stereo not drawn),nt,nt,nt,nt,nt,-5
COC(=O)c1sc(-c2ccc(C(C)(C)C)cc2)cc1NC(=O)CSCC(=O)O,-0.73,nt,0.28,nt,nt,57*
COc1ccc(OC)c(NC(=O)CSc2nnc3ccc(-c4ccccn4)nn23)c1,nt,nt,nt,nt,nt,0
S=C(Nc1cccc(Cl)c1)N(CCCN1CCCC1)Cc1cccn1Cc1ccc(Cl)cc1,0.29,81*,-0.2,-6,i,-21
Cc1ccc2nc(NC(=O)C3CCN(S(=O)(=O)c4cccs4)CC3)sc2c1,-2,17,-0.19,0,i,24
CC(/C=C/c1ccccc1)=N\NC(N)=S,1.9,18,-0.01,1,i,5
C/C(N)=C(/C#N)C(=O)CSc1nc2scc(-c3ccccc3)c2c(=O)n1C,0.63,-10,1.1,-10,i,62*
CCOC(=O)C1(S(=O)(=O)c2ccc(Cl)cc2)CCN(Cc2ccc(Cl)cc2)CC1,-1.7,72*,nt,6,i,12
CC(C(=O)NC1CCCC1)N(Cc1ccc2c(c1)OCO2)C(=O)c1snc(C(N)=O)c1N (stereo not drawn),nt,4,-0.04,6,+,-6
O=C(NCCC1=CCCCC1)c1cnccn1,nt,2,-0.03,-3,i,6
CC(=O)Nc1ccc(C#Cc2ccc(NC(C)=O)cc2)cc1,nt,-1,-0.62,9,i,84*
CC1(C)CC(=O)C2=C(C1)NC(SCC(=O)Nc1ccccc1)=C(C#N)C21CCCCC1,0.34,11,-0.02,-4,i,32
C=CCNC(=O)N1CCC(n2nccc2NC(=O)CCCc2ccccc2)CC1,nt,nt,nt,nt,nt,-6
FC(F)(F)c1cc(-c2ccccc2)nc(NC2CCCC2)n1,0.89,86*,-0.58,2,i,45
SMILES,Cl transport mod,WT yeast gro inh,Ins promoter up,Rad51 HR inh,Autophagy mod,SKKanGAS inh
O=C(NCc1ccccc1)C(Cc1ccccc1)NS(=O)(=O)c1cccc2nsnc12 (stereo not drawn),nt,16,0.17,3,i,-2
NS(=O)(=O)c1ccc(CCNC(=O)c2cc([N+](=O)[O-])ccc2N2CCCCC2)cc1,nt,nt,nt,nt,nt,3
CC1CC(C)(C)N(C(=O)CN2C(=O)c3ccccc3C2=O)c2ccccc21 (stereo not drawn),nt,3,nt,7,+,1
Cc1cc(C)nc(NC2=NCC(=O)N2c2ccc3c(c2)OCCO3)n1,0.79,95*,-0.02,-9,i,-2
COC(=O)C1CCN(C(=O)c2cc(OC)c(OC)c(OC)c2)CC1,0.49,78*,0.95,2,i,8
Cc1ccc(SCCNC(=S)Nc2ccccc2)cc1,-0.037,74*,-0.35,nt,i,5
Cc1nc(C)n(CC(=O)N2CCCC(C(=O)c3cccc4ccccc34)C2)n1 (stereo not drawn),nt,2,1.2,nt,i,1
COc1ccc(Cl)cc1NC(=O)c1c(-c2ccccc2)noc1C,1.7,-3,18*,-6,i,10
COc1ccccc1NC(=O)c1cccc(NC(=O)c2ccco2)c1,-0.092,74*,-1.6,3,i,3
CCCCCCCn1c2c(c(=N)c3ccccc31)CCC2,-0.45,81*,?,-2,i,2
Cc1ccnc(NS(=O)(=O)c2ccc(N=CC3=C(O)CC(C)(C)CC3=O)cc2)n1,1.2,67*,-0.07,-2,i,0
COc1ccc(N2C(=O)C3NN=C(C(=O)OCc4ccccc4)C3C2=O)cc1 (stereo not drawn),-0.98,-14,-0.16,11,i,-5
Cc1ccsc1/C=N/NC(=O)c1ccc(Cn2cc(Br)cn2)o1,nt,9,-0.08,25,+,-9
CC(NS(=O)(=O)OCC(Cl)(Cl)Cl)c1ccc(Br)cc1 (stereo not drawn),nt,nt,nt,nt,nt,6
O=C(CS(=O)(=O)Cc1ccccc1)Nc1nc2c(s1)CCCC2,-1.1,6,-0.41,0,i,-3
Cc1ccc(-n2c(-c3ccccc3)cc(/C=N/NC(=O)CC#N)c2-c2ccccc2)cc1,0.061,73*,-0.31,8,i,34
O=C(Nc1nnc(-c2ccc(Br)cc2)o1)c1ccco1,nt,nt,nt,nt,nt,94*
CC(C)Nc1cc(C(C)(C)C)nc2c(-c3ccccc3)cnn12,1.3,nt,0.24,-9,nt,89*
O=C1OCC2=C1C(c1ccccc1)CC(=O)N2c1ccccc1 (stereo not drawn),-0.0089,-7,nt,51*,i,4
CC(=O)N1c2ccc(S(=O)(=O)N(C)CC(=O)NCc3ccc(C)cc3)cc2CC1C (stereo not drawn),nt,nt,nt,nt,nt,-2
Cc1ccccc1CSCC(=O)Nc1ccccc1-c1ccccc1,1.4,74*,-0.35,12,i,-4
Cc1ccc(NC(=O)CCCNC(=O)c2ccc(Cl)cc2)c(O)c1,nt,nt,nt,nt,nt,-6
Cc1ccc(-n2[nH]c(C)c(/C=N/NC(=O)c3ccc(O)cc3O)c2=O)cc1,nt,nt,nt,nt,nt,102*
CCC(NC(=O)OCc1ccccc1)C(=O)Oc1ccc2ccc(=O)oc2c1 (stereo not drawn),nt,nt,nt,nt,nt,-11
C=CCn1c(C)c(C(C)=O)c(N2CCN(C(c3ccccc3)c3ccccc3)CC2)nc1=S,-0.23,72*,-0.18,-5,i,21
C=CCNC(=O)Cn1c(=O)c2c(ncn2CCC(C)C)n(Cc2ccccc2)c1=O,nt,nt,nt,nt,nt,0
O=C(Cn1c(=O)oc2cc(S(=O)(=O)N3CCCCC3)ccc21)N1CCc2ccccc21,-0.49,-3,-0.7,nt,+,1

# Source: PubChem BioAssay
